ChEMBL document CHEMBL1151724, “Sesquiterpene lactones from Gonospermum gomerae and G. fruticosum and their cytotoxic activities” (J Nat Prod, 2008)
Active and inactive are the calls of the source. No cut-off for these calls is given here.

Experiments:
HL-60 [1] = assay: Induction of apoptosis in human HL-60 cells upto 30 uM after 48 hrs by flow cytometry; format: functional, cell-based
Outline: (§1)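 HL-60 cells exposed to 30 µM for 48 h. Hypodiploid (apoptotic) fraction quantified by flow cytometry; average ± SE of triplicate determinations from a representative experiment.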

A549 = assay: Cytotoxicity against human A549 cells after 72 hrs by MTT assay; format: functional, cell-based; conditions: A549, 72 h
Outline: (§2)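 Exponentially growing cells, 1 × 10^4 per well in RPMI 1640 with 10% FBS, treated with 0.3-100 µM for 72 h. DMSO at most 0.1% (v/v). Viability read by MTT reduction as absorbance at 570 nm and expressed as survival relative to control wells. IC50 obtained by curve fitting; means ± SE of three independent experiments, each in triplicate.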

SK-MEL-1 [2] = assay: Cytotoxicity against human SK-MEL-1 cells after 72 hrs by MTT assay; format: functional, cell-based; conditions: SK-MEL-1, 72 h; outline: as §2
U-937 = assay: Cytotoxicity against human U937 cells after 72 hrs by MTT assay; format: functional, cell-based; conditions: U-937, 72 h; outline: as §2
HL-60 [3] = assay: Cytotoxicity against human HL-60 cells after 72 hrs by MTT assay; format: functional, cell-based; conditions: HL-60, 72 h; outline: as §2
HL-60 [4] = assay: Cell cycle arrest in human HL-60 cells assessed as accumulation at sub G0/G1 phase at 30 uM after 48 hrs by flow cytometry; format: functional
Outline: (§3)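 Cells grown in RPMI 1640 with 10% heat-inactivated FBS at 37 °C, 5% CO2, exposed to 30 µM for 48 h. Washed in ice-cold PBS, fixed in 75% ethanol at -20 °C for 1 h, then stained with 50 µg/mL propidium iodide plus 100 µg/mL RNase A for 1 h at 37 °C in the dark. Phase distribution read by flow cytometry; mean ± SEM of two experiments.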

HL-60 [5] = assay: Effect on cell death in human HL-60 cells assessed as induction of procaspase 7 cleavage at 30 uM; format: functional, cell-based
Outline: (§4)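 HL-60 cells (1 × 10^6) treated in RPMI 1640, lysed in Tris-HCl pH 6.8 with 2% SDS and boiled. Lysates run on 12% SDS-PAGE, transferred to PVDF and probed with anti-caspase-3, -6 or -7 antibodies, then HRP secondary. Bands detected by chemiluminescence; loading checked by Ponceau S staining. One representative blot of three.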

HL-60 [6] = assay: Induction of apoptosis in human HL-60 cells assessed as fragmentated and condensed chromatin at 30 uM after 24 hrs by fluorescence microscopy; format: functional, cell-based
Outline: (§5)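 HL-60 or SK-MEL-1 cells exposed to 30 µM, then DNA-stained with Hoechst 33258 (bisbenzimide). Chromatin condensation, fragmentation and apoptotic bodies assessed by fluorescence microscopy.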

HL-60 [7] = assay: Induction of apoptosis in human HL-60 cells assessed as apoptotic bodies at 30 uM after 24 hrs by fluorescence microscopy; format: functional, cell-based; outline: as §5
HL-60 [8] = assay: Cell cycle arrest in human HL-60 cells assessed as accumulation at G0/G1 phase at 30 uM after 48 hrs by flow cytometry; format: functional; outline: as §3
SK-MEL-1 [9] = assay: Induction of apoptosis in human SK-MEL-1 cells assessed as apoptotic bodies at 30 uM after 24 hrs by fluorescence microscopy; format: functional, cell-based; outline: as §5
HL-60 [10] = assay: Effect on cell death in human HL-60 cells assessed as induction of procaspase 6 cleavage at 30 uM; format: functional, cell-based; outline: as §4
HL-60 [11] = assay: Induction of apoptosis in human HL-60 cells at 30 uM after 48 hrs by flow cytometry; format: functional; outline: as §1
HL-60 [12] = assay: Cell cycle arrest in human HL-60 cells assessed as accumulation at G2-M phase at 30 uM after 48 hrs by flow cytometry; format: functional; outline: as §3
HL-60 [13] = assay: Induction of apoptosis in human HL-60 cells assessed as internucleosomal DNA fragmentation at 30 uM after 24 hrs by ethidium bromide assay; format: functional, cell-based
Outline: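 HL-60 cells exposed to 30 µM for 24 h. Total cellular DNA isolated, electrophoresed on 2% agarose, stained with ethidium bromide and inspected under UV for internucleosomal laddering.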

SK-MEL-1 [14] = assay: Induction of apoptosis in human SK-MEL-1 cells assessed as fragmentated and condensed chromatin at 30 uM after 24 hrs by fluorescence microscopy; format: functional, cell-based; outline: as §5
HL-60 [15] = assay: Cell cycle arrest in human HL-60 cells assessed as accumulation at S phase at 30 uM after 48 hrs by flow cytometry; format: functional; outline: as §3
HL-60 [16] = assay: Effect on cell death in human HL-60 cells assessed as induction of procaspase 3 cleavage at 30 uM; format: functional, cell-based; outline: as §4

For C=CC(C)(O)C/C=C/C(C)(O)CCC(OC(C)=O)C(=C)C (stereo not given), the Activity (HL-60 [1]) was “inactive”.

In the case of C=C1C(=O)O[C@H]2C[C@@]3(C)[C@H](OC(C)=O)CCC(=C)[C@H]3[C@@H](OC(=O)/C(C)=C/C)[C@H]12, the Activity (HL-60 [1]) is reported as “inactive”.

C=C1C(=O)O[C@H]2/C=C(/C)[C@@H](OC(C)=O)CC/C(C)=C/[C@@H](OC(=O)/C(C)=C/C)[C@H]12 was tested, and the Activity (HL-60 [1]) was “inactive”.

For C=C1C[C@@H]2OC(=O)C(=C)[C@H]2[C@H](OC(=O)/C(C)=C\C)/C=C(\C)CCC1=O, the Activity (HL-60 [1]) was “inactive”.

C=C1C(=O)O[C@H]2C[C@@]3(C)[C@H](O)CC[C@@](C)(O)[C@H]3[C@@H](O)[C@H]12 was tested, and the Activity (HL-60 [1]) was “inactive”.

With C=C1C(=O)O[C@H]2[C@H]1[C@@H](O)C[C@@]1(C)[C@H](O)CCC(=C)[C@@H]21 the Activity (HL-60 [1]) was “inactive”.

For C=C1C(=O)O[C@H]2/C=C(/C)[C@@H](O)CC/C(C)=C/[C@@H](OC(=O)/C(C)=C/C)[C@H]12, the Activity (HL-60 [1]) was “inactive”.

C=C1C(=O)O[C@H]2C[C@@]3(C)[C@H](OC(C)=O)CC[C@@](C)(O)[C@H]3[C@@H](O)[C@H]12 gave an IC50 (A549) greater than 100 µM, an IC50 (SK-MEL-1 [2]) greater than 100 µM and an IC50 (U-937) greater than 100 µM. The Activity (HL-60 [1]) was “inactive” and the IC50 (HL-60 [3]) was greater than 100 µM.

For C=C1C(=O)O[C@H]2C[C@@]3(C)[C@H](OC(C)=O)CC[C@@](C)(O)[C@H]3[C@@H](OC(C)=O)[C@H]12, the IC50 (A549) was greater than 100 µM, the IC50 (SK-MEL-1 [2]) was 27.9 µM and the Activity (HL-60 [4]) was 11.8%. The IC50 (U-937) was 10.4 µM, the Activity (HL-60 [5]) was “Active” and the Activity (HL-60 [6]) was “Active”. The IC50 (HL-60 [3]) was 13.3 µM, the Activity (HL-60 [7]) was “Active” and the Activity (HL-60 [8]) was 39.3%. For the same compound, the Activity (SK-MEL-1 [9]) was “Active”, the Activity (HL-60 [10]) was “Active” and the Activity (HL-60 [11]) was 12%. For the same compound, the Activity (HL-60 [12]) was 21.8%, the Activity (HL-60 [13]) was “Active” and the Activity (SK-MEL-1 [14]) was “Active”. The Activity (HL-60 [15]) was 21.5% and the Activity (HL-60 [16]) was “Active”.

C=C1C(=O)O[C@H]2C[C@@]3(C)[C@H](O)CCC(=C)[C@H]3[C@@H](OC(=O)/C(C)=C/C)[C@H]12 was tested, and the Activity (HL-60 [1]) was “inactive”.

With C=C1CC[C@@H](OC(C)=O)[C@]2(C)C[C@H](OC(C)=O)[C@H]3C(=C)C(=O)O[C@@H]3C12 (stereo not given in full) the IC50 (A549) was 72.4 µM, the IC50 (SK-MEL-1 [2]) was 14.3 µM and the Activity (HL-60 [4]) was 30%. For the same compound, the IC50 (U-937) was 9.2 µM, the Activity (HL-60 [5]) was “Active” and the Activity (HL-60 [6]) was “Active”. For the same compound, the IC50 (HL-60 [3]) was 9.4 µM, the Activity (HL-60 [7]) was “Active” and the Activity (HL-60 [8]) was 26.8%. The Activity (SK-MEL-1 [9]) was “Active”, the Activity (HL-60 [10]) was “Active” and the Activity (HL-60 [11]) was 30%. The Activity (HL-60 [12]) was 18.5%, the Activity (HL-60 [13]) was “Active” and the Activity (SK-MEL-1 [14]) was “Active”. For the same compound, the Activity (HL-60 [15]) was 22% and the Activity (HL-60 [16]) was “Active”.

COc1cc([C@@H]2c3cc4c(cc3[C@@H](O[C@@H]3O[C@@H]5CO[C@@H](C)O[C@H]5[C@H](O)[C@H]3O)[C@H]3COC(=O)[C@H]23)OCO4)cc(OC)c1O [ETOPOSIDE] showed an IC50 (A549) of 5.9 µM, an IC50 (SK-MEL-1 [2]) greater than 30 µM and an Activity (HL-60 [4]) of 47.7%. For the same compound, the IC50 (U-937) was 0.92 µM, the IC50 (HL-60 [3]) was 0.25 µM and the Activity (HL-60 [8]) was 29.4%. For the same compound, the Activity (HL-60 [12]) was 2.6% and the Activity (HL-60 [15]) was 17.1%.
